Results from ChEMBL document CHEMBL3232844, “Synthesis and structure activity relationships of schweinfurthin indoles” (2014).

Tests used:
Format in all cases: functional
[1] = system: HOP-62; assay: Cytotoxicity against human HOP62 cells; settings: for CC50: read-out: pLC50 (the source's name) (converted); for TGI: read-out: pTGI (converted)
Method in brief: (§1)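 Tested in a 60-cell-line human tumor panel screen; the read-out is growth inhibition, reported as GI50 for each cell line.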

[2] = system: MDA-MB-468; assay: Cytotoxicity against human MDA-MB-468 cells; settings: for TGI: read-out: pTGI (converted); method in brief: as §1
[3] = system: RPMI-8226; assay: Cytotoxicity against human RPMI8226 cells; settings: for CC50: read-out: pLC50 (the source's name) (converted); for TGI: read-out: pTGI (converted); method in brief: as §1
[4] = system: PC-3; assay: Cytotoxicity against human PC3 cells; settings: for TGI: read-out: pTGI (converted); method in brief: as §1
[5] = system: SK-MEL-5; assay: Cytotoxicity against human SK-MEL-5 cells; settings: for CC50: read-out: pLC50 (the source's name) (converted); for TGI: read-out: pTGI (converted); method in brief: as §1
[6] = system: SR; assay: Cytotoxicity against human SR cells; settings: for CC50: read-out: pLC50 (the source's name) (converted); for TGI: read-out: pTGI (converted)
Method in brief: (§2)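 Cell line run as part of the 60-cell-line screening panel; growth inhibition was reported as a GI50 for each line.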

[7] = system: COLO 205; assay: Cytotoxicity against human COLO205 cells; settings: for CC50: read-out: pLC50 (the source's name) (converted); for TGI: read-out: pTGI (converted); method in brief: as §1
[8] = Cytotoxicity against human UACC62 cells; settings: for GI50: UACC-62; for CC50: UACC-62, read-out: pLC50 (the source's name) (converted); for TGI: UACC-62, read-out: pTGI (converted); method in brief: as §2
[9] = system: NCI-H522; assay: Cytotoxicity against human NCI-H522 cells; settings: for CC50: read-out: pLC50 (the source's name) (converted); for TGI: read-out: pTGI (converted); method in brief: as §1
[10] = system: HOP-92; assay: Cytotoxicity against human HOP92 cells; settings: for CC50: read-out: pLC50 (the source's name) (converted); for TGI: read-out: pTGI (converted); method in brief: as §1
[11] = system: SNB-19; assay: Cytotoxicity against human SNB19 cells; settings: for CC50: read-out: pLC50 (the source's name) (converted); for TGI: read-out: pTGI (converted); method in brief: as §1
[12] = system: CCRF-CEM; assay: Cytotoxicity against human CCRF-CEM cells; settings: for CC50: read-out: pLC50 (the source's name) (converted); for TGI: read-out: pTGI (converted)
[13] = system: NCI-H322M; assay: Cytotoxicity against human NCI-H322M cells; settings: for CC50: read-out: pLC50 (the source's name) (converted); for TGI: read-out: pTGI (converted); method in brief: as §1
[14] = system: Malme-3M; assay: Cytotoxicity against human MALME-3M cells; settings: for CC50: read-out: pLC50 (the source's name) (converted); for TGI: read-out: pTGI (converted); method in brief: as §1
[15] = Cytotoxicity against human Hs578T cells; settings: Hs-578T; for TGI: read-out: pTGI (converted); method in brief: as §1
[16] = system: SW-620; assay: Cytotoxicity against human SW620 cells; settings: for CC50: read-out: pLC50 (the source's name) (converted); method in brief: as §2
[17] = system: SK-MEL-28; assay: Cytotoxicity against human SK-MEL-28 cells; settings: for TGI: read-out: pTGI (converted); method in brief: as §1

`COc1cc(/C=C/c2cc(O)c3c(C/C=C(\C)CCC=C(C)C)c[nH]c3c2)cc2c1O[C@]1(C)CC[C@@H](O)C(C)(C)[C@H]1C2` showed a GI50 [1] of 794 nM, a CC50 [1] of 8.71 µM and a TGI [1] of 2750 nM. The GI50 [2] was 2000 nM, the LC50 [2] was greater than 100 µM and the TGI [2] was 44.7 µM. The GI50 [3] was 158 nM, the CC50 [3] was greater than 100 µM and the TGI [3] was 1660 nM. For the same compound, the GI50 [4] was 457 nM, the LC50 [4] was greater than 100 µM and the TGI [4] was 24.5 µM. For the same compound, the GI50 [5] was 1070 nM, the CC50 [5] was 5.37 µM and the TGI [5] was 2400 nM. It also gave a GI50 [6] of 550 nM, a CC50 [6] greater than 100 µM and a TGI [6] of 29.5 µM. The GI50 [7] was 331 nM, the CC50 [7] was 6.31 µM and the TGI [7] was 1020 nM. For the same compound, the GI50 [8] was 1260 nM, the CC50 [8] was greater than 100 µM and the TGI [8] was 4680 nM. It also gave a GI50 [9] of 2630 nM, a CC50 [9] greater than 100 µM and a TGI [9] of 16.6 µM. It also gave a GI50 [10] of 724 nM, a CC50 [10] greater than 100 µM and a TGI [10] of 8.71 µM. It also gave a GI50 [11] of 2450 nM, a CC50 [11] greater than 100 µM and a TGI [11] greater than 100 µM. It also gave a GI50 [12] of 724 nM, a CC50 [12] greater than 100 µM and a TGI [12] greater than 100 µM. The GI50 [13] was 60.3 µM, the CC50 [13] was greater than 100 µM and the TGI [13] was greater than 100 µM. The GI50 [14] was 2950 nM, the CC50 [14] was greater than 100 µM and the TGI [14] was 61.7 µM.
Compound `COc1cc(/C=C/c2cc(OC)c3cc[nH]c3c2)cc2c1O[C@]1(C)CC[C@@H](O)C(C)(C)[C@H]1C2` has a GI50 [1] of 501 nM, a CC50 [1] of 9.55 µM and a TGI [1] of 2400 nM. The GI50 [2] was 631 nM, the LC50 [2] was greater than 100 µM and the TGI [2] was 4.47 µM. It also gave a GI50 [3] of 28.2 nM, a CC50 [3] greater than 100 µM and a TGI [3] of 85.1 nM. For the same compound, the GI50 [4] was 191 nM, the LC50 [4] was greater than 100 µM and the TGI [4] was 1.78 µM. For the same compound, the GI50 [5] was 178 nM, the CC50 [5] was 0.708 µM and the TGI [5] was 355 nM. The GI50 [6] was 302 nM, the CC50 [6] was greater than 100 µM and the TGI [6] was 5.62 µM. For the same compound, the GI50 [7] was 219 nM, the CC50 [7] was 0.891 µM and the TGI [7] was 447 nM. The GI50 [8] was 162 nM, the CC50 [8] was 0.955 µM and the TGI [8] was 398 nM. For the same compound, the GI50 [9] was 708 nM, the CC50 [9] was greater than 100 µM and the TGI [9] was 2.88 µM. The GI50 [15] was 51.3 nM, the LC50 [15] was greater than 100 µM and the TGI [15] was 776 nM. The GI50 [16] was 309 nM, the CC50 [16] was 5.5 µM and the TGI ([16]; read-out: pTGI (converted)) was 1350 nM. For the same compound, the GI50 [11] was 676 nM, the CC50 [11] was greater than 100 µM and the TGI [11] was 7.08 µM. For the same compound, the GI50 [17] was 209 nM, the TGI [17] was 0.776 µM and the GI50 [12] was 151 nM. For the same compound, the CC50 [12] was greater than 100 µM, the GI50 [13] was 3.55 µM and the CC50 [13] was greater than 100 µM. For the same compound, the TGI [13] was 37.2 µM, the GI50 [14] was 575 nM and the CC50 [14] was greater than 100 µM. The TGI [14] was 4.9 µM.
For `COc1cc(/C=C/c2cc(O)c3c(c2)C[C@@H]2C(C)(C)[C@H](O)CC[C@@]2(C)O3)cc2c1ccn2C`, the GI50 [1] was 75.9 nM, the CC50 [1] was 26.9 µM and the TGI [1] was 4680 nM. For the same compound, the GI50 [2] was 871 nM, the LC50 [2] was 46.8 µM and the TGI [2] was 15.1 µM. For the same compound, the GI50 [4] was 741 nM, the LC50 [4] was 89.1 µM and the TGI [4] was 38 µM. The CC50 [5] was 12 µM, the GI50 [6] was 75.9 nM and the CC50 [6] was 89.1 µM. The TGI [6] was 39.8 µM, the GI50 [7] was 5620 nM and the CC50 [7] was 42.7 µM. The TGI [7] was 17800 nM, the CC50 [8] was 21.4 µM and the GI50 [9] was 5890 nM. It also gave a GI50 [10] of 955 nM, a CC50 [10] of 89.1 µM and a TGI [10] of 12.6 µM. It also gave a GI50 [15] of 22.9 nM, an LC50 [15] of 89.1 µM and a TGI [15] of 3550 nM. It also gave a CC50 [16] of 18.6 µM, a GI50 [11] of 14.1 nM and a CC50 [11] of 41.7 µM. For the same compound, the TGI [11] was 13.8 µM, the GI50 [17] was 145 nM and the CC50 ([17]; read-out: pLC50 (the source's name) (converted)) was 45.7 µM. It also gave a TGI [17] of 17.4 µM, a GI50 [12] of 53.7 nM and a CC50 [12] of 89.1 µM. The TGI [12] was 12.3 µM, the GI50 [13] was 13.2 µM and the CC50 [13] was 60.3 µM. It also gave a TGI [13] of 28.2 µM.
